Bioassay records as filed in PubChem.
In the library only some 2% were active in any assay of this set; here they are far more common.
PLC-beta3 inh: human PLC-beta3 inhibitors, primary screen, biochemical, fluorescence; 370,000 compounds, 0.18% hits; Purified PLC-beta3, fluorogenic substrate; AID 720704, 2013; inhibition, % at 12.2 µM; 1-phosphatidylinositol 4,5-bisphosphate phosphodiesterase beta-3 (Homo sapiens), Q01970; in the data active means inhibition above about 11%;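 further: 0% = median of compound wells on plate and 100% = full blocker control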
IMP-1 inhibitor: IMP-1 metallo-beta-lactamase inhibitors, primary screen, biochemical, epi-absorbance readout, Pseudomonas aeruginosa enzyme; metallo-beta-lactamase IMP-1 (Pseudomonas aeruginosa); purified IMP-1, nitrocefin hydrolysis, epi-absorbance fluorescence; inhibition, % at 5.6 µM; 290,000 compounds, 0.45% hits; AID 1556, 2009;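 active means inhibition above the mean plus 3 SD of all compounds in the same screening run, cut at about 4.5% in these data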;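 further: 0% = IMP-1 with DMSO and 100% = DMSO wells lacking enzyme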
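System: purified recombinant IMP-1 beta-lactamase. Medium: Zinc- and detergent-supplemented HEPES buffer, pH 7.1. Compound: one 5.6 µM dose […]. Schedule: 15 min preincubation plus 25 min reaction at 25 °C. Technique: Epi-absorbance fluorescence, 480 nm excitation, 530 nm emission.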
VIM-2 inh: VIM-2 metallo-beta-lactamase inhibitors, primary screen, biochemical, epi-absorbance readout, Pseudomonas aeruginosa enzyme; AID 1527, 2009; inhibition, % at 5.6 µM; 290,000 compounds, 0.89% hits; purified VIM-2, nitrocefin hydrolysis, epi-absorbance fluorescence;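 active means inhibition above the mean of all tested compounds plus 3 SD, cutoff set per screening run, cut at about 7.5% in these data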;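 further: red hydrolysis product quenches plate fluorescence so inhibitors raise well fluorescence; 0% = enzyme with DMSO and 100% = DMSO without enzyme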
PLC-gamma1 inh: PLC-gamma1 enzyme inhibitors, primary screen, biochemical, fluorescence, purified enzyme. 1-phosphatidylinositol 4,5-bisphosphate phosphodiesterase gamma-1 (Homo sapiens), P19174. fluorogenic substrate. inhibition, % at 12.2 µM. 370,000 compounds, 0.84% hits. AID 720700, 2013; in the data active means inhibition above about 9.5%
PvdQ inh: P. aeruginosa PvdQ acylase inhibitors, primary screen, biochemical, fluorescence, plate reader and imaging, single point | PvdQ acylase [Pseudomonas aeruginosa LESB58] | purified PvdQ acylase | inhibition, % at 10 µM | 340,000 compounds, 0.063% hits | AID 488965, 2010; in the data active means inhibition above about 30%, passing the limit was not always enough;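 further: 0% = vehicle neutral wells and 100% = reference inhibitor wells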
VIM-2 confirm: P. aeruginosa VIM-2 enzyme inhibition – biochemical, epi-absorbance, HTS, confirmation; shares compounds with IMP-1 inhibitor; purified VIM-2 enzyme, nitrocefin absorbance; 200 compounds, 73% hits; AID 1860, 2009; inhibition, % at 5.6 µM; in the data active means inhibition above about 8%;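 further: 0% = enzyme with vehicle and 100% = no enzyme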
TEM-1 counter: Serine beta-lactamase TEM-1 inhibition, biochemical epi-absorbance counter-screen for IMP-1/VIM-2 inhibitor program. shares compounds with IMP-1 inhibitor. TEM-1 beta-lactamase, nitrocefin absorbance inhibition. AID 2184, 2009. inhibition, % at 5.6 µM. 200 compounds, 50% hits; in the data active means inhibition above about 0.66%
Target sequence (P62593 whole entry, looked up): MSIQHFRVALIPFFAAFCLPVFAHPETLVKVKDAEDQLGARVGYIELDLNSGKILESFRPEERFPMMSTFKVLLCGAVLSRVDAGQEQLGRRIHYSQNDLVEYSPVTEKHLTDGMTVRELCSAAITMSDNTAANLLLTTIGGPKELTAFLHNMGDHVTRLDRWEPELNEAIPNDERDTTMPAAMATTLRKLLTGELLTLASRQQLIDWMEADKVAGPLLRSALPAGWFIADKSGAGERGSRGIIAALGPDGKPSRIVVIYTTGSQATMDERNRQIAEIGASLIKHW
IMP-1 confirm: IMP-1 metallo-beta-lactamase inhibitors, confirmation, biochemical, epi-absorbance, hits shared with VIM-2 screen. inhibition, % at 5.6 µM. shares compounds with IMP-1 inhibitor. purified IMP-1 enzyme, absorbance substrate hydrolysis. 200 compounds, 60% hits; in the data active means inhibition above about 4.9%;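 further: 0% = enzyme with vehicle and 100% = vehicle without enzyme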
An asterisk follows results filed as active; i = inactive; . = no result given.

SMILES	PLC-beta3 inh	IMP-1 inhibitor	VIM-2 inh	PLC-gamma1 inh	PvdQ inh	VIM-2 confirm	TEM-1 counter	IMP-1 confirm
O=C(Nc1ccc(F)cc1F)c1cc(-c2ccc(Cl)cc2)nc2ccccc12	1	.	.	0	.	.	.	.
O=C1c2cccc3c(O)ccc(c23)C(=O)N1Cc1ccco1	-277	21*	18*	-234	20	31*	38*	28*
COc1ccc(-c2cn3cc(C)ccc3n2)cc1OC	-293	-6	-4	-239	-19	.	.	.
O=C(CN1C(=O)NC(c2ccccc2)(c2ccccc2)C1=O)N1CCCCC1	0	.	.	-1	-14	.	.	.
COC(=O)C1CN(C2CCCC2)CCS(=O)(=O)N1Cc1ccc(OC)cc1 (stereo unspecified)	-2	.	.	-1	.	.	.	.
O=C(O)c1c(C(=O)O)c(-c2ccc(Cl)c(Cl)c2)n2c1CSC2	-15	4.9*	57*	-5	-5	55*	-1	3
Cc1ccc(C)c(NC(=O)c2cccc3c2-c2ccccc2C3=O)c1	1	.	.	-1	.	.	.	.
COc1ccc(-c2cc(C(=O)O)c3c(C)nn(-c4ccccn4)c3n2)cc1	i	-1	-1	i	.	.	.	.
COC(CNC(=O)[C@H](Cc1c[nH]c2ccccc12)NC1(C(=O)NC(c2ccccc2)c2ccccc2)CCCCC1)OC	-1	.	.	-1	.	.	.	.
C=CCNC(=S)NNC(=O)c1cccc(Br)c1	0	1	-5	2	-7	.	.	.
O=C1c2cccc3c(O)ccc(c23)C(=O)N1c1ccc(Cl)cc1	-361	22*	30*	-258	-13	22*	29*	18*
Cc1nn(CCc2n[nH]c(=S)n2-c2ccc(F)cc2)c(C)c1[N+](=O)[O-]	-2	-3	-1	-1	-8	.	.	.
CCOC(=O)NC(=O)C(/C=N/c1sccc1C(=O)OC)=C(\C)O	-41	8.6*	7.8*	-38	8	10*	-3	-3
COc1ccccc1-c1csc(-n2ncc(C#N)c2N)n1	-4	22*	17*	1	-15	10*	-2	12*
O=C(CCN1C(=O)/C(=C/c2ccc(Cl)cc2)SC1=S)NCCCn1ccnc1	-20	18*	18*	-7	-7	28*	1.2*	32*
COc1ccc(Cl)cc1C(=O)Nc1cccc(-c2ccc3nncn3n2)c1	-8	23*	26*	9	8	34*	3.0*	11*
Cn1cc(/C=C/c2cc[n+](C)cc2)c2cc(Cl)ccc21	-477	5.8*	13*	-403	-10	22*	2.8*	4
COc1cc2c(cc1OC)C(C)N(C(=O)c1cc(Cl)nc(Cl)c1)CC2 (stereo unspecified)	-5	-3	-1	-1	24	.	.	.
Cc1[nH]n(-c2ccccc2)c(=O)c1N=Nc1ccc(C(=O)O)cc1	-4	-4	2	4	0	.	.	.
COCCCn1c(SCC(=O)Nc2ccc(C)cc2)nc2ccccc2c1=O	-1	-1	-2	0	-3	.	.	.
COC(=O)C1C(c2ccccc2)C=CC(c2ccccc2)C1C(=O)O (stereo unspecified)	-9	61*	8.7*	-3	-5	3	-4	39*
CCOC(=O)/C(=C/C=C1\Sc2ccccc2N1CC)C(C)=O	.	4	5	.	18	.	.	.
CS(=O)(=O)N1CCN(c2ccc(NC(=O)c3cc4ccccc4o3)cc2)CC1	-21	-2	0	-6	-17	.	.	.
CCC(C)Nc1nc(Cl)nc(N(C#N)CN2C(=O)c3ccccc3S2(=O)=O)n1 (stereo unspecified)	0	18*	13*	0	-6	0	-5	-1
Cc1n[nH]c(C)c1N1C(=O)c2cccc3c(N4CCCCCC4)ccc(c23)C1=O	-332	16*	20*	-294	0	27*	21*	9.3*
SMILES	PLC-beta3 inh	IMP-1 inhibitor	VIM-2 inh	PLC-gamma1 inh	PvdQ inh	VIM-2 confirm	TEM-1 counter	IMP-1 confirm
CC(C)[C@@H]1NC(=O)[C@H]2C[C@@]3(c4ccccc4)c4ccccc4N[C@H]3N2C1=O	-5	.	.	-1	.	.	.	.
CC(=O)Nc1ccc(N2C(=O)c3cccc4c(O)ccc(c34)C2=O)cc1	-122	34*	40*	-93	-6	30*	34*	28*
CN1C(=O)c2cccc3c(Br)ccc(c23)C1=O	-17	.	.	-2	.	.	.	.
CCCCCSc1nc(C)c(CC(=O)O)c(=O)[nH]1	3	-2	-2	3	-4	.	.	.
CCOc1ccc(-n2c(SCC(=O)c3ccccc3Cl)nnc2-c2ccncc2)cc1	0	.	.	3	.	.	.	.
Cc1nnc(SCCOC(N)=O)n1C	4	-4	0	0	-11	.	.	.
N#Cc1nc(COc2ccccc2F)oc1NCCCn1ccnc1	1	39*	10*	5	-2	2	-2	0
O=C(c1ccccc1)c1c2c(cc3sc4ccccc4[n+]13)-c1cccc3cccc-2c13	-260	10*	16*	-265	-7	11*	-3	-1
FC(F)(F)c1cccc(N2CCN(C(=S)Nc3nccc4ccccc34)CC2)c1	-56	.	.	-3	.	.	.	.
Cc1nn(C)cc1-c1n[nH]c(=S)n1-c1ccc(F)cc1	2	-2	5	0	-4	.	.	.
CC(=O)OCCn1c2nc(=O)[nH]c(=O)c-2nc2cc(C)c(C)cc21	i	10*	33*	i	1	43*	112*	37*
NC(=S)c1cc2ccc(O)cc2oc1=O	i	4.5*	8	i	-19	3	-8	-3
N=C1/C(=C\c2coc3ccc(O)cc3c2=O)C(=O)N=C2SC=CN12	-152	11*	9.9*	-99	1	17*	8.0*	14*
COCC(C)NC(=O)c1cccc([N+](=O)[O-])c1 (stereo unspecified)	6	0	0	5	-12	.	.	.
